According to ChEMBL document CHEMBL1139315, “Search for new pharmacophores for antimalarial activity. Part II: synthesis and antimalarial activity of new 6-ureido-4-anilinoquinazolines” (Bioorg Med Chem, 2009):
Converted amounts (≈) assume the structure as drawn.

How the values were obtained:
Plasmodium falciparum [1] = test: Antimalarial activity as schizonticidal activity after 48 hrs against chloroquine-sensitive Plasmodium falciparum 3D7; format: functional; details: 3D7, 48 h
Outline: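 3D7 ring stages synchronized with 5% sorbitol; 3% cell suspension at 1% parasitaemia added to duplicate wells of diluted compound (DMSO stock 5 mg/mL, diluted in RPMI). Incubated at 37 °C under CO2 for more than 40 h. Giemsa-stained thin smears counted by light microscopy; MIC = lowest concentration giving 100% inhibition of schizont maturation against untreated control.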

Plasmodium yoelii = test: Antimalarial activity as reduced parasitaemia against chloroquine-resistant Plasmodium yoelii infected Swiss mice (Mus musculus) at 100 mg/kg peroral dose for 4 days; format: functional; parameters: scale not given: the % may be the effect or the level left; details: route oral
[2] = tested on: Plasmodium yoelii nigeriensis; test: (§1) Antimalarial activity as reduced parasitaemia against Plasmodium yoelii nigeriensis MDR infected Swiss mice (Mus musculus) at 100 mg/kg peroral dose […]; format: functional; parameters: scale not given: the % may be the effect or the level left; details: route oral
Outline: (§2)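 Swiss mice (25 g, either sex), five per group, infected with 1 × 10^6 parasitized cells on day 0. Aqueous suspension given orally from day 0 to day 4; vehicle-only group as control. Parasitaemia read from tail-vein thin blood smears, reported as mean % parasitaemia on day 4 and day 7.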

Plasmodium falciparum [3] = test: Antimalarial activity after 72 hrs against chloroquine-sensitive Plasmodium falciparum 3D7 infected erythrocytes by MSF assay; format: functional, organism-based; details: 3D7, 72 h
Outline: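 P. falciparum 3D7 kept in RPMI with gentamicin 40 µg/mL, Fungizone 0.25 µg/mL and 10% FBS (pH 7.2) at 37 °C under CO2. Twofold serial dilutions over seven concentrations, top 10–500 ng/mL, duplicate wells; 2.5% haematocrit, 0.5% parasitaemia; 72 h. SYBR Green I in lysis buffer (Tris pH 7.5, EDTA, saponin, Triton X-100), 1 h at room temperature, fluorescence read; IC50 by logit regression.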

[4] = Selectivity index, ratio of CC50 for african green monkey (Cercopithecus aethiops) Vero C1008 cells to IC50 for chloroquine-sensitive Plasmodium falciparum 3D7; format: functional
Outline: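 Vero C1008 cells exposed to serially diluted compound, highest 100 µg/mL, for 72 h; MTT read-out; CC50 = concentration killing 50% of cells. SI = CC50/IC50, with IC50 from the SYBR Green I assay on 3D7.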

[5] = tested on: Plasmodium yoelii nigeriensis; test: Antimalarial activity as reduced parasitaemia against Plasmodium yoelii nigeriensis MDR infected Swiss mice (Mus musculus) at 100 mg/kg peroral dose for 4 days; format: functional; parameters: scale not given: the % may be the effect or the level left; details: route oral; outline: as §2
Mus musculus = test: Toxicity against Plasmodium yoelii nigeriensis MDR infected Swiss mice (Mus musculus) assessed as death at 100 mg/kg, perorally; format: organism-based; parameters: dose 100 mg/kg, route oral; details: in vivo, po
[6] = tested on: Plasmodium yoelii nigeriensis; test: as §1; format: functional; parameters: scale not given: the % may be the effect or the level left; details: route oral; outline: as §2; remark: listed apart in the source

Compound	MIC (Plasmodium falciparum [1])	also measured
COc1ccc(Nc2ncnc3ccc(NC(=O)Nc4cccc(C(C)=O)c4)cc23)cc1OC	10 µg/mL (≈ 21.9 µM)	–
O=C(Nc1ccc(Cl)cc1)Nc1ccc2ncnc(Nc3ccc(F)cc3)c2c1	0.5 µg/mL (≈ 1.23 µM)	Activity (Plasmodium yoelii): 1.18%; Activity [2]: 9.38%
Cc1ccc(NC(=O)Nc2ccc3ncnc(Nc4ccc(F)cc4)c3c2)cc1Cl	0.5 µg/mL (≈ 1.19 µM)	Activity (Plasmodium yoelii): 2.8%; Activity [2]: 4.06%
COc1cccc(Nc2ncnc3ccc(NC(=O)Nc4cccc(C(C)=O)c4)cc23)c1	10 µg/mL (≈ 23.4 µM)	–
O=C(Nc1ccc(Br)cc1)Nc1ccc2ncnc(Nc3ccc(F)cc3)c2c1	10 µg/mL (≈ 22.1 µM)	–
O=C(Nc1cc(Cl)cc(Cl)c1)Nc1ccc2ncnc(Nc3cccc(C(F)(F)F)c3)c2c1	10 µg/mL (≈ 20.3 µM)	–
O=C(Nc1ccc(Cl)c(C(F)(F)F)c1)Nc1ccc2ncnc(Nc3cccc(C(F)(F)F)c3)c2c1	0.25 µg/mL (≈ 0.475 µM)	IC50 (Plasmodium falciparum [3]): 0.0023 µg/mL (≈ 0.00437 µM); Ratio CC50/IC50 [4]: 1194; Activity [5]: 10%; Activity [2]: 30.5%
COc1cccc(Nc2ncnc3ccc(NC(=O)Nc4cccc(C#N)c4)cc23)c1	10 µg/mL (≈ 24.4 µM)	–
COc1cccc(Nc2ncnc3ccc(NC(=O)Nc4ccc(C)c(Cl)c4)cc23)c1	0.5 µg/mL (≈ 1.15 µM)	–
Cc1ccc(NC(=O)Nc2ccc3ncnc(Nc4cccc(C(F)(F)F)c4)c3c2)cc1Cl	10 µg/mL (≈ 21.2 µM)	–
O=C(Nc1ccc(Cl)c(Cl)c1)Nc1ccc2ncnc(Nc3cccc(C(F)(F)F)c3)c2c1	0.25 µg/mL (≈ 0.508 µM)	IC50 (Plasmodium falciparum [3]): 0.013 µg/mL (≈ 0.0264 µM); Ratio CC50/IC50 [4]: 69
Cc1ccc(Nc2ncnc3ccc(NC(=O)Nc4ccc(Br)cc4)cc23)cc1	1 µg/mL (≈ 2.23 µM)	–
N#Cc1cccc(NC(=O)Nc2ccc3ncnc(Nc4cccc(C(F)(F)F)c4)c3c2)c1	1 µg/mL (≈ 2.23 µM)	–
O=C(Nc1ccc(Cl)cc1)Nc1ccc2ncnc(Nc3cccc(C(F)(F)F)c3)c2c1	0.25 µg/mL (≈ 0.546 µM)	IC50 (Plasmodium falciparum [3]): 0.0674 µg/mL (≈ 0.147 µM); Ratio CC50/IC50 [4]: 35.9
O=C(Nc1ccc(Cl)c(Cl)c1)Nc1ccc2ncnc(Nc3ccc(Cl)cc3)c2c1	0.5 µg/mL (≈ 1.09 µM)	–
O=C(Nc1ccc(Cl)c(Cl)c1)Nc1ccc2ncnc(Nc3cccc(F)c3)c2c1	0.25 µg/mL (≈ 0.565 µM)	IC50 (Plasmodium falciparum [3]): 0.0245 µg/mL (≈ 0.0554 µM); Ratio CC50/IC50 [4]: 221.5
O=C(Nc1ccc(Cl)c(C(F)(F)F)c1)Nc1ccc2ncnc(Nc3cccc(F)c3)c2c1	0.5 µg/mL (≈ 1.05 µM)	Activity [5]: 22%; Activity [2]: 14.5%
CC(=O)c1cccc(NC(=O)Nc2ccc3ncnc(Nc4ccc(C)cc4)c3c2)c1	2 µg/mL (≈ 4.86 µM)	–
COc1ccc(Nc2ncnc3ccc(NC(=O)Nc4ccc(Br)cc4)cc23)cc1OC	0.5 µg/mL (≈ 1.01 µM)	Activity [5]: 26.3%; Activity [2]: 26.5%
COc1ccc(Nc2ncnc3ccc(NC(=O)Nc4ccc(C)c(Cl)c4)cc23)cc1OC	0.25 µg/mL (≈ 0.539 µM)	IC50 (Plasmodium falciparum [3]): 0.0223 µg/mL (≈ 0.0481 µM); Ratio CC50/IC50 [4]: 449
COc1ccc(Nc2ncnc3ccc(NC(=O)Nc4cc(Cl)cc(Cl)c4)cc23)cc1OC	0.25 µg/mL (≈ 0.516 µM)	IC50 (Plasmodium falciparum [3]): 0.0832 µg/mL (≈ 0.172 µM); Ratio CC50/IC50 [4]: 36.1; Activity [5]: 23.7%; Activity [2]: 10.75%

Compound	MIC (Plasmodium falciparum [1])	also measured
COc1ccc(Nc2ncnc3ccc(NC(=O)Nc4ccc(Cl)cc4)cc23)cc1OC	0.5 µg/mL (≈ 1.11 µM)	–
COc1ccc(Nc2ncnc3ccc(NC(=O)Nc4ccc(Cl)c(Cl)c4)cc23)cc1	2 µg/mL (≈ 4.4 µM)	–
COc1ccc(Nc2ncnc3ccc(NC(=O)Nc4ccc(C(C)=O)cc4)cc23)cc1	2 µg/mL (≈ 4.68 µM)	–
N#Cc1cccc(NC(=O)Nc2ccc3ncnc(Nc4cccc(Cl)c4)c3c2)c1	0.5 µg/mL (≈ 1.21 µM)	–
O=C(Nc1ccc(Cl)c(Cl)c1)Nc1ccc2ncnc(Nc3cccc(Cl)c3)c2c1	0.5 µg/mL (≈ 1.09 µM)	–
O=C(Nc1ccc(Br)cc1)Nc1ccc2ncnc(Nc3cccc(C(F)(F)F)c3)c2c1	2 µg/mL (≈ 3.98 µM)	Activity [5]: 50.4%; Activity (Mus musculus): Toxic
O=C(Nc1ccc(Br)cc1)Nc1ccc2ncnc(Nc3ccccc3)c2c1	0.25 µg/mL (≈ 0.576 µM)	IC50 (Plasmodium falciparum [3]): 0.173 µg/mL (≈ 0.399 µM); Ratio CC50/IC50 [4]: 132.5
O=C(Nc1ccc(Cl)cc1)Nc1ccc2ncnc(Nc3ccccc3)c2c1	1 µg/mL (≈ 2.57 µM)	–
COc1ccc(Nc2ncnc3ccc(NC(=O)Nc4ccc(Cl)c(C(F)(F)F)c4)cc23)cc1OC	0.25 µg/mL (≈ 0.483 µM)	IC50 (Plasmodium falciparum [3]): 0.0182 µg/mL (≈ 0.0351 µM); Ratio CC50/IC50 [4]: 345.8; Activity [5]: 0%; Activity [2]: 0.49%; Activity [6]: 99%
COc1ccc(Nc2ncnc3ccc(NC(=O)Nc4cccc(C#N)c4)cc23)cc1	2 µg/mL (≈ 4.87 µM)	–
Cc1ccc(Nc2ncnc3ccc(NC(=O)Nc4cccc(C#N)c4)cc23)cc1	10 µg/mL (≈ 25.4 µM)	–
Cc1ccc(Nc2ncnc3ccc(NC(=O)Nc4ccc(C)c(Cl)c4)cc23)cc1	0.5 µg/mL (≈ 1.2 µM)	Activity (Plasmodium yoelii): 3.38%; Activity [2]: 10.82%
Cc1ccc(Nc2ncnc3ccc(NC(=O)Nc4ccc(Cl)c(Cl)c4)cc23)cc1	1 µg/mL (≈ 2.28 µM)	–
O=C(Nc1ccc(Cl)c(Cl)c1)Nc1ccc2ncnc(Nc3ccccc3)c2c1	10 µg/mL (≈ 23.6 µM)	–
N#Cc1cccc(NC(=O)Nc2ccc3ncnc(Nc4cccc(F)c4)c3c2)c1	0.5 µg/mL (≈ 1.26 µM)	Activity [5]: 46.4%; Activity (Mus musculus): Toxic
O=C(Nc1ccc(Cl)cc1)Nc1ccc2ncnc(Nc3cccc(Cl)c3)c2c1	> 10 µg/mL	–
COc1ccc(Nc2ncnc3ccc(NC(=O)Nc4ccc(Br)cc4)cc23)cc1	1 µg/mL (≈ 2.15 µM)	–
Cc1ccc(NC(=O)Nc2ccc3ncnc(Nc4ccccc4)c3c2)cc1Cl	1 µg/mL (≈ 2.48 µM)	–
Cc1ccc(NC(=O)Nc2ccc3ncnc(Nc4cccc(F)c4)c3c2)cc1Cl	0.25 µg/mL (≈ 0.593 µM)	IC50 (Plasmodium falciparum [3]): 0.147 µg/mL (≈ 0.348 µM); Ratio CC50/IC50 [4]: 76.6
O=C(Nc1ccc(Br)cc1)Nc1ccc2ncnc(Nc3ccc(Cl)cc3)c2c1	1 µg/mL (≈ 2.13 µM)	–
O=C(Nc1ccc(Cl)cc1)Nc1ccc2ncnc(Nc3cccc(F)c3)c2c1	0.5 µg/mL (≈ 1.23 µM)	Activity [5]: 0%; Activity [2]: 0.03%; Activity [6]: 99%

Compound	MIC (Plasmodium falciparum [1])	also measured
COc1ccc(Nc2ncnc3ccc(NC(=O)Nc4ccc(Cl)c(Cl)c4)cc23)cc1OC	0.25 µg/mL (≈ 0.516 µM)	IC50 (Plasmodium falciparum [3]): 0.0807 µg/mL (≈ 0.167 µM); Ratio CC50/IC50 [4]: 74.5; Activity [5]: 41%; Activity [2]: 14%
COc1ccc(Nc2ncnc3ccc(NC(=O)Nc4cccc(C#N)c4)cc23)cc1OC	0.5 µg/mL (≈ 1.14 µM)	Activity [5]: 13.9%; Activity [2]: 23.2%
O=C(Nc1ccc(Br)cc1)Nc1ccc2ncnc(Nc3cccc(F)c3)c2c1	0.5 µg/mL (≈ 1.11 µM)	–
O=C(Nc1ccc(Cl)cc1)Nc1ccc2ncnc(Nc3ccc(Cl)cc3)c2c1	0.5 µg/mL (≈ 1.18 µM)	–
COc1ccc(Nc2ncnc3ccc(NC(=O)Nc4ccc(C)c(Cl)c4)cc23)cc1	0.25 µg/mL (≈ 0.576 µM)	IC50 (Plasmodium falciparum [3]): 0.05 µg/mL (≈ 0.115 µM); Ratio CC50/IC50 [4]: 114.9
O=C(Nc1ccc(Br)cc1)Nc1ccc2ncnc(Nc3cccc(Cl)c3)c2c1	1 µg/mL (≈ 2.13 µM)	–
Cc1ccc(NC(=O)Nc2ccc3ncnc(Nc4ccc(Cl)cc4)c3c2)cc1Cl	1 µg/mL (≈ 2.28 µM)	–
COc1ccc(Nc2ncnc3ccc(NC(=O)Nc4cccc(C(C)=O)c4)cc23)cc1	10 µg/mL (≈ 23.4 µM)	–
Cc1ccc(Nc2ncnc3ccc(NC(=O)Nc4ccc(Cl)cc4)cc23)cc1	1 µg/mL (≈ 2.48 µM)	IC50 (Plasmodium falciparum [3]): 0.0771 µg/mL (≈ 0.191 µM); Ratio CC50/IC50 [4]: 126.3
O=C(Nc1ccc(Cl)c(Cl)c1)Nc1ccc2ncnc(Nc3ccc(F)cc3)c2c1	10 µg/mL (≈ 22.6 µM)	–
COc1ccc(Nc2ncnc3ccc(NC(=O)Nc4ccc(Cl)cc4)cc23)cc1	0.25 µg/mL (≈ 0.595 µM)	IC50 (Plasmodium falciparum [3]): 0.094 µg/mL (≈ 0.224 µM); Ratio CC50/IC50 [4]: 435.1
O=C(Nc1cc(Cl)cc(Cl)c1)Nc1ccc2ncnc(Nc3cccc(F)c3)c2c1	> 10 µg/mL	–
Cc1ccc(NC(=O)Nc2ccc3ncnc(Nc4cccc(Cl)c4)c3c2)cc1Cl	10 µg/mL (≈ 22.8 µM)	–
CC(=O)c1ccc(NC(=O)Nc2ccc3ncnc(Nc4ccc(C)cc4)c3c2)cc1	2 µg/mL (≈ 4.86 µM)	–
N#Cc1cccc(NC(=O)Nc2ccc3ncnc(Nc4ccccc4)c3c2)c1	0.5 µg/mL (≈ 1.31 µM)	–
COc1ccc(Nc2ncnc3ccc(NC(=O)Nc4ccc(C(C)=O)cc4)cc23)cc1OC	10 µg/mL (≈ 21.9 µM)	–
COc1cccc(Nc2ncnc3ccc(NC(=O)Nc4ccc(Br)cc4)cc23)c1	2 µg/mL (≈ 4.31 µM)	–
COc1cccc(Nc2ncnc3ccc(NC(=O)Nc4ccc(Cl)c(Cl)c4)cc23)c1	2 µg/mL (≈ 4.4 µM)	–
COc1cccc(Nc2ncnc3ccc(NC(=O)Nc4ccc(C(C)=O)cc4)cc23)c1	> 10 µg/mL	–
COc1cccc(Nc2ncnc3ccc(NC(=O)Nc4ccc(Cl)cc4)cc23)c1	0.25 µg/mL (≈ 0.595 µM)	IC50 (Plasmodium falciparum [3]): 0.159 µg/mL (≈ 0.377 µM); Ratio CC50/IC50 [4]: 378.9
CCN(CC)CCCC(C)Nc1ccnc2cc(Cl)ccc12 (centres undefined) [CHLOROQUINE]	0.125 µg/mL (≈ 0.391 µM)	–
